Source: ChEMBL document CHEMBL3091366, “New 5-Aryl-1H-imidazoles display in vitro antitumor activity against apoptosis-resistant cancer models, including melanomas, through mitochondrial targeting” (J Med Chem, 2013)

Experiments:
Assay type in all cases: functional, cell-based
[1] = tested on: T98G; assay: Cytotoxicity against apoptotic-resistant human T98G cells assessed as growth inhibition after 72 hrs by MTT-based colorimetric assay; conditions: Homo sapiens, T98G, 72 h
Outline: (§1)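 MTT colorimetric assay, 72 h exposure to the fumarate salt. Read-out is reduction of MTT to formazan by living cells. IC50 is the concentration that reduces the whole cell population by 50%. Six replicates per condition. Where compounds were not tested on every line, apoptosis-sensitive lines were PC3, MCF-7, LoVo and B16F10, and apoptosis-resistant lines were U373, T98G, A549 and SK-MEL-28.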

[2] = tested on: MCF7; assay: Cytotoxicity against apoptotic-sensitive human MCF7 cells assessed as growth inhibition after 72 hrs by MTT-based colorimetric assay; conditions: Homo sapiens, MCF7, 72 h; outline: as §1
[3] = tested on: SK-MEL-28; assay: Cytotoxicity against apoptotic-resistant human SK-MEL-28 cells assessed as growth inhibition after 72 hrs by MTT-based colorimetric assay; conditions: Homo sapiens, SK-MEL-28, 72 h; outline: as §1
[4] = tested on: LoVo; assay: Cytotoxicity against apoptotic-sensitive human LoVo cells assessed as growth inhibition after 72 hrs by MTT-based colorimetric assay; conditions: Homo sapiens, LoVo, 72 h; outline: as §1
[5] = tested on: B16-F10; assay: Cytotoxicity against apoptotic-sensitive mouse B16F10 cells assessed as growth inhibition after 72 hrs by MTT-based colorimetric assay; conditions: B16-F10, 72 h; outline: as §1
[6] = tested on: PC-3; assay: Cytotoxicity against apoptotic-sensitive human PC3 cells assessed as growth inhibition after 72 hrs by MTT-based colorimetric assay; conditions: Homo sapiens, PC-3, 72 h; outline: as §1
[7] = tested on: A549; assay: Cytotoxicity against apoptotic-resistant human A549 cells assessed as growth inhibition after 72 hrs by MTT-based colorimetric assay; conditions: Homo sapiens, A549, 72 h; outline: as §1

SMILES	IC50 [1] [µM]	IC50 [2] [µM]	IC50 [3] [µM]	IC50 [4] [µM]	IC50 [5] [µM]	IC50 [6] [µM]	IC50 [7] [µM]
C=CCCCCOc1ncc(-c2ccc(Cl)cc2OC)n1C	67	37	50	35	43	36	47
C=CCCCCOc1ncc(-c2cccc(OC)c2OC)n1C	35	28	27	11	27	36	43
C=CCCCCOc1ncc(-c2cc(C(F)(F)F)ccc2OC)n1C	88	61	56	51	59	57	62
COc1ccc(C)cc1-c1cnc(OCCCCc2ccccc2)n1C	44	28	42	27	34	43	40
